Assay results reported in ChEMBL document CHEMBL1140683, “N-4-Pyrimidinyl-1H-indazol-4-amine inhibitors of Lck: indazoles as phenol isosteres with improved pharmacokinetics” (Bioorg Med Chem Lett, 2007).

Tests used:
[1] = Oral bioavailability in BALB/c mouse at 1 mg/kg, po; type: ADME, organism-based; details: in vivo
Method in brief: (§1)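 Blood sampled over 8 h. Plasma protein-precipitated with acetonitrile, dried under nitrogen, reconstituted in 10:90 acetonitrile:water. Quantified by LC-MS/MS on an ODS3 column with a 0.1% formic acid water/acetonitrile gradient.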

[2] = Volume of distribution at steady state in BALB/c mouse at 1 mg/kg, iv; type: ADME, organism-based; design: dose 1 mg/kg, route intravenous; details: in vivo, read-out: Vdss; method in brief: as §1
[3] = biological target: T1, Tyrosine-protein kinase TXK (Homo sapiens, UniProt P42681); assay: Inhibition of Txk
T1 sequence (P42681 whole entry): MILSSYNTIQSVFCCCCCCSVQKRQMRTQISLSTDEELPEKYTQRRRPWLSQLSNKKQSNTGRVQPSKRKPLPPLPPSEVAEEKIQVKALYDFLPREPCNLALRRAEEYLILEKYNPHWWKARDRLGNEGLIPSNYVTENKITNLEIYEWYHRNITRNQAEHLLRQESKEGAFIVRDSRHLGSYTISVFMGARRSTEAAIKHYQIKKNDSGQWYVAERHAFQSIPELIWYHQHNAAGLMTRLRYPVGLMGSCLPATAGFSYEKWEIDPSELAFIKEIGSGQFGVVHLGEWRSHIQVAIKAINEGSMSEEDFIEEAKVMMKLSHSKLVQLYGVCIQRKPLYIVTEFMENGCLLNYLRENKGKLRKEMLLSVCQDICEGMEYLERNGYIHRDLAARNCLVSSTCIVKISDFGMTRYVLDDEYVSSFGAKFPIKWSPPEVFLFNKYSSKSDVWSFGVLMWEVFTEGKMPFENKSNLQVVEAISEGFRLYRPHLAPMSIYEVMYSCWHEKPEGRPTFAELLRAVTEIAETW

[4] = biological target: Tyrosine-protein kinase Lyn (Homo sapiens, UniProt P07948); assay: Inhibition of Lyn
Sequence of Tyrosine-protein kinase Lyn (P07948 whole entry): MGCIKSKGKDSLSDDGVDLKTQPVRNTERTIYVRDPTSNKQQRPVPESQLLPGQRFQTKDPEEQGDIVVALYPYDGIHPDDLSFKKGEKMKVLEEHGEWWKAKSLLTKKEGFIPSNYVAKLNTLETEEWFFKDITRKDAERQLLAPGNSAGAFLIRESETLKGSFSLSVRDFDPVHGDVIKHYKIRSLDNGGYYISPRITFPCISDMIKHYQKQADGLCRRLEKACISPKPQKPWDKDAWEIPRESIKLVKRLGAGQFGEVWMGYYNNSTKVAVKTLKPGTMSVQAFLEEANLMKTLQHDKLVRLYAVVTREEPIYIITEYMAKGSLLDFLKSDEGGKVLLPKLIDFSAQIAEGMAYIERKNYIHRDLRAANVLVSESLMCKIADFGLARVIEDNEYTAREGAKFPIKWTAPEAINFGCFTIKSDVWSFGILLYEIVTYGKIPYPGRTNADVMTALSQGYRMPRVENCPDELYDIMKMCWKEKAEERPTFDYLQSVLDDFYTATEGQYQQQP

[5] = biological target: Tyrosine-protein kinase BTK (Homo sapiens, UniProt Q06187); assay: Inhibition of Btk
Sequence of Tyrosine-protein kinase BTK (Q06187 whole entry): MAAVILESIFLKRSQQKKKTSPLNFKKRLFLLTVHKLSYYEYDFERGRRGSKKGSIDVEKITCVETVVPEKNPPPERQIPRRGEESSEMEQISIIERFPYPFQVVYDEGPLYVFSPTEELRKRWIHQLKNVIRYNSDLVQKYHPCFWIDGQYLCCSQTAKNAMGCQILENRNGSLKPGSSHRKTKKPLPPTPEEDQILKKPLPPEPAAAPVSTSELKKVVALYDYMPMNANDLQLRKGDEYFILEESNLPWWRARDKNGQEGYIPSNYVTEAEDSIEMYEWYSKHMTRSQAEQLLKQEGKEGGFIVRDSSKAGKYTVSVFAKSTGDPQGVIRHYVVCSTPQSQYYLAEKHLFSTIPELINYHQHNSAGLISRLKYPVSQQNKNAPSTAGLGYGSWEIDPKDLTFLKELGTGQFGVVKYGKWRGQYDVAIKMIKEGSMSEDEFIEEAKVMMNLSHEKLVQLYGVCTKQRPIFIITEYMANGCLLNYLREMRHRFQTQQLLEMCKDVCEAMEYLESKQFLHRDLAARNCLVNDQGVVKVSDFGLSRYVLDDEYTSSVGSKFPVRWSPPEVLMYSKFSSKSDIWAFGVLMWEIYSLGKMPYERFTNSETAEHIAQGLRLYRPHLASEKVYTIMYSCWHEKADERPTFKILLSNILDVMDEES

[6] = biological target: Tyrosine-protein kinase SYK (Homo sapiens, UniProt P43405)
[7] = Half life in BALB/c mouse at 1 mg/kg, iv; type: ADME, organism-based; design: dose 1 mg/kg, route intravenous; details: in vivo; method in brief: as §1
[8] = Plasma clearance in BALB/c mouse at 1 mg/kg, iv; type: ADME, organism-based; design: dose 1 mg/kg, route intravenous; method in brief: as §1
[9] = AUC (0 to t) in BALB/c mouse at 1 mg/kg, iv; type: ADME, organism-based; design: dose 1 mg/kg, route intravenous; details: plasma; method in brief: as §1
[10] = AUC (0 to t) in BALB/c mouse at 1 mg/kg, po; type: ADME, organism-based; design: dose 1 mg/kg, route oral; details: plasma; method in brief: as §1
[11] = biological target: Proto-oncogene tyrosine-protein kinase LCK (Mus musculus, UniProt P06240); assay: Inhibition of murine Lck by TR-FRET assay
Sequence of Proto-oncogene tyrosine-protein kinase LCK (P06240 whole entry): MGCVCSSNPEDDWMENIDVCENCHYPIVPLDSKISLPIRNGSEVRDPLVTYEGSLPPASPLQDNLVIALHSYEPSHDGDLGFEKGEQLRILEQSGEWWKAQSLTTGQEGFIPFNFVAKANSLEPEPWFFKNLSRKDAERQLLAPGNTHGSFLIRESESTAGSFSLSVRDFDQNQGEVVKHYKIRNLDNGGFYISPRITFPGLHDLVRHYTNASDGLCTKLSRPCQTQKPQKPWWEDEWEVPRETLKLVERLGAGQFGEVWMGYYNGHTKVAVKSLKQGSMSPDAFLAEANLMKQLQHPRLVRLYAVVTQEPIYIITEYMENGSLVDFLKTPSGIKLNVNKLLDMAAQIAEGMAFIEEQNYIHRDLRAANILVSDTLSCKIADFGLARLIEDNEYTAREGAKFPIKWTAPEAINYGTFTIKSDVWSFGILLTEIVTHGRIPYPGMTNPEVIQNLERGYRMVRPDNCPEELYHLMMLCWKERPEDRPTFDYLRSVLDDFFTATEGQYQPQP

[12] = biological target: Tyrosine-protein kinase Lck (Homo sapiens, UniProt P06239); assay: Inhibition of human Lck by TR-FRET assay
Sequence of Tyrosine-protein kinase Lck (P06239 whole entry): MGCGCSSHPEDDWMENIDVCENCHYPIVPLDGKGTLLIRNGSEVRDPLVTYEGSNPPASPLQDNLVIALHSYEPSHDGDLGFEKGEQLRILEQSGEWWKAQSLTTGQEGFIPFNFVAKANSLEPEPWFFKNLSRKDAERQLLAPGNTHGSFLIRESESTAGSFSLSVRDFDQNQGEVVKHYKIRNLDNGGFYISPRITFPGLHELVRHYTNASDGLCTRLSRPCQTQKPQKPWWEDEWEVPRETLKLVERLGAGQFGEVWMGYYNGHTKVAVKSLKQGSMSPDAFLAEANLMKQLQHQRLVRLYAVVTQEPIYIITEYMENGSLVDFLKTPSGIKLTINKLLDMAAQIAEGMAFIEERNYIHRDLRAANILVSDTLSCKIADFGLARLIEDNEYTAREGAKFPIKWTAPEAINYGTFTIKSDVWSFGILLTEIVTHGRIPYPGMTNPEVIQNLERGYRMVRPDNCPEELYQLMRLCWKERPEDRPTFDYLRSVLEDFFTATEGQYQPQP

[13] = Plasma clearance in BALB/c mouse at 2.5 mg/kg, iv; type: ADME, organism-based; design: dose 2.5 mg/kg, route intravenous; method in brief: as §1
[14] = Half life in BALB/c mouse at 2.5 mg/kg, iv; type: ADME, organism-based; design: dose 2.5 mg/kg, route intravenous; details: in vivo; method in brief: as §1
[15] = Volume of distribution at steady state in BALB/c mouse at 2.5 mg/kg, iv; type: ADME, organism-based; design: dose 2.5 mg/kg, route intravenous; details: in vivo, read-out: Vdss; method in brief: as §1
[16] = AUC (0 to t) in BALB/c mouse at 2.5 mg/kg, iv; type: ADME, organism-based; design: dose 2.5 mg/kg, route intravenous; details: plasma; method in brief: as §1
[17] = Oral bioavailability in BALB/c mouse at 10 mg/kg, po; type: ADME, organism-based; details: in vivo; method in brief: as §1
[18] = AUC (0 to t) in BALB/c mouse at 10 mg/kg, po; type: ADME, organism-based; design: dose 10 mg/kg, route oral; details: plasma; method in brief: as §1

Row | SMILES | IC50 [11] | further results
1 | Cc1ccc(NS(C)(=O)=O)cc1Nc1ccnc(Nc2cccc(C(N)=O)c2)n1 | 7700 nM | 
2 | COc1cccc(Nc2ccnc(Nc3cccc(C(N)=O)c3)n2)c1 | 2700 nM | 
3 | CC(=O)N(C)c1cccc(Nc2ccnc(Nc3cccc(C(N)=O)c3)n2)c1 | 1800 nM | 
4 | Cc1ccc(O)cc1Nc1ccnc(Nc2cccc(C(N)=O)c2)n1 | 13 nM | IC50 [12]: 14 nM; IC50 [3]: 2 nM; IC50 [4]: 3 nM; IC50 [5]: 9 nM
5 | Cc1ccc(O)cc1Nc1ccnc(Nc2cccc(S(N)(=O)=O)c2)n1 | 8.5 nM | clearance [13]: 65.5 mL/min/kg; half-life [14]: 7.2 min; Vd [15]: 0.3 L/kg; IC50 [3]: 0.4 nM; IC50 [4]: 1 nM; IC50 [6]: 4 nM; AUC(0-t) [16]: 635 ng·h/mL; bioavailability [17]: < 1%; AUC(0-t) [18]: 2 ng·h/mL
6 | NS(=O)(=O)c1cccc(Nc2nccc(Nc3ccc(F)cc3F)n2)c1 | 350 nM | 
7 | Cc1cccc(O)c1Nc1ccnc(Nc2cccc(C(N)=O)c2)n1 | 100 nM | 
8 | NC(=O)c1cccc(Nc2nccc(Nc3cc(O)ccc3Br)n2)c1 | 41 nM | 
9 | Cc1cc(O)ccc1Nc1ccnc(Nc2cccc(C(N)=O)c2)n1 | 40 nM | 
10 | NC(=O)c1cccc(Nc2nccc(Nc3ccc4nn[nH]c4c3)n2)c1 | 4400 nM | 
11 | Cn1ncc2c(Nc3ccnc(Nc4cccc(C(N)=O)c4)n3)cccc21 | 1600 nM | 
12 | Cc1ccc2c(cnn2C)c1Nc1ccnc(Nc2cccc(C(N)=O)c2)n1 | 2800 nM | 
13 | Cc1ccc2[nH]ncc2c1Nc1ccnc(Nc2cccc(C(N)=O)c2)n1 | 12 nM | IC50 [3]: 28 nM; IC50 [4]: 40 nM; IC50 [5]: 97 nM; IC50 [6]: 220 nM
14 | NS(=O)(=O)c1cccc(Nc2nccc(Nc3cccc4[nH]ncc34)n2)c1 | 33 nM | 
15 | CC(C)c1ccc(O)cc1Nc1ccnc(Nc2cccc(C(N)=O)c2)n1 | 880 nM | 
16 | Cn1ncc2ccc(Nc3ccnc(Nc4cccc(C(N)=O)c4)n3)cc21 | 8200 nM | 
17 | NC(=O)c1cccc(Nc2nccc(Nc3cccc(F)c3)n2)c1 | 3300 nM | 
18 | Cc1ccc(C(N)=O)cc1Nc1ccnc(Nc2cccc(C(N)=O)c2)n1 | 1300 nM | 
19 | Cc1ccccc1Nc1ccnc(Nc2cccc(C(N)=O)c2)n1 | 89 nM | 
20 | Cc1ccc(CN)cc1Nc1ccnc(Nc2cccc(C(N)=O)c2)n1 | 3400 nM | 
21 | NC(=O)c1cccc(Nc2nccc(Nc3cccc4nn[nH]c34)n2)c1 | 490 nM | 

More lines, in order of falling IC50 [11], values ahead:

Row | IC50 [11] | SMILES | further results
22 | 16000 nM | Cn1cnc2ccc(Nc3ccnc(Nc4cccc(C(N)=O)c4)n3)cc21 | 
23 | 9300 nM | Cc1ccc(C(=O)N(C)C)cc1Nc1ccnc(Nc2cccc(C(N)=O)c2)n1 | 
24 | 5600 nM | Cc1nc2c(Nc3ccnc(Nc4cccc(C(N)=O)c4)n3)cccc2[nH]1 | 
25 | 3000 nM | NC(=O)c1cccc(Nc2nccc(Nc3ccc4[nH]ncc4c3)n2)c1 | 
26 | 3000 nM | NC(=O)c1cccc(Nc2nccc(Nc3ccc4ncsc4c3)n2)c1 | 
27 | 1800 nM | Cn1cnc2cc(Nc3ccnc(Nc4cccc(C(N)=O)c4)n3)ccc21 | 
28 | 1400 nM | NC(=O)c1cccc(Nc2nccc(Nc3cccc4cn[nH]c34)n2)c1 | 
29 | 1100 nM | NC(=O)c1cccc(Nc2nccc(Nc3ccc(F)cc3F)n2)c1 | 
30 | 560 nM | NC(=O)c1cccc(Nc2nccc(Nc3cccc4ncccc34)n2)c1 | 
31 | 520 nM | Cc1cc(Nc2ccnc(Nc3cccc(C(N)=O)c3)n2)c2cn[nH]c2c1 | 
32 | 380 nM | Cc1ccc(Cl)cc1Nc1ccnc(Nc2cccc(C(N)=O)c2)n1 | 
33 | 270 nM | Cc1ccc(F)cc1Nc1ccnc(Nc2cccc(C(N)=O)c2)n1 | 
34 | 190 nM | Cc1ccc(Nc2ccnc(Nc3cccc(C(N)=O)c3)n2)cc1O | 
35 | 130 nM | NC(=O)c1cccc(Nc2nccc(Nc3cccc(O)c3)n2)c1 | 
36 | 100 nM | NC(=O)c1cccc(Nc2nccc(Nc3cccc4[nH]ncc34)n2)c1 [GW782612X] | 
37 | 97 nM | Cc1ccc(N)cc1Nc1ccnc(Nc2cccc(C(N)=O)c2)n1 | 
38 | 86 nM | COc1ccc(C)c(Nc2ccnc(Nc3cccc(C(N)=O)c3)n2)c1 | 
39 | 73 nM | Cc1cc(O)cc(Nc2ccnc(Nc3cccc(C(N)=O)c3)n2)c1 | 
40 | 55 nM | Cc1ccc(Nc2ccnc(Nc3cccc(C(N)=O)c3)n2)c2cn[nH]c12 | 
41 | 54 nM | COc1ccc(C)c(Nc2ccnc(Nc3cccc(S(N)(=O)=O)c3)n2)c1 | 
42 | 19 nM | Cc1ccc2[nH]ncc2c1Nc1ccnc(Nc2cccc(S(N)(=O)=O)c2)n1 | bioavailability [1]: 25%; Vd [2]: 0.7 L/kg; IC50 [3]: 220 nM; IC50 [4]: 430 nM; IC50 [5]: 69 nM; IC50 [6]: 620 nM; half-life [7]: 31.8 min; clearance [8]: 22.4 mL/min/kg; AUC(0-t) [9]: 743 ng·h/mL; AUC(0-t) [10]: 190 ng·h/mL
